According to ChEMBL document CHEMBL4321882, “α-Helix-Mimicking Sulfono-γ-AApeptide Inhibitors for p53-MDM2/MDMX Protein-Protein Interactions” (J Med Chem, 2020):
The source made the active and inactive calls. The rule behind the calls is not given here.

How the values were obtained:
[1] = biological target: T1, E3 ubiquitin-protein ligase Mdm2 (Homo sapiens, UniProt Q00987); assay: Binding affinity to human MDM2 expressed in Escherichia coli expression system by using (FITC)-labeled p53 peptide based fluorescence polarization competitive assay
Target sequence in this assay (Q00987 whole entry): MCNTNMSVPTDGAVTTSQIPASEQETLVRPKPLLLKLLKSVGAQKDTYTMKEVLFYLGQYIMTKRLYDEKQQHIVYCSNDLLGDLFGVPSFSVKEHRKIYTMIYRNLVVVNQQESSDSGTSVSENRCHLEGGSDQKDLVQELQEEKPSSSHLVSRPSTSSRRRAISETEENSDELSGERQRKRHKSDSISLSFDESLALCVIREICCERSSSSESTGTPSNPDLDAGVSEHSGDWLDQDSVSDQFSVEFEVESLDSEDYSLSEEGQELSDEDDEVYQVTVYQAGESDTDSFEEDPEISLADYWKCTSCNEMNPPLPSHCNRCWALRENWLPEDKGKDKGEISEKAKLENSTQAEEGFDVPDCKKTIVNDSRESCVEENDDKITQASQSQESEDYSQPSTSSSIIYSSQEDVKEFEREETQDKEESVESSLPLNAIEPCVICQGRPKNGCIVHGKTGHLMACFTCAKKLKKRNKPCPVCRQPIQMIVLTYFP

[2] = Enzymatic stability assessed as alpha-chymotrypsin (unknown origin)-mediated compound hydrolysis at pH 7.8 at 0.1 mg/ml incubated for 24 hrs by HPLC-MS analysis; type: ADME; settings: human, buffer, pH 7.8, 24 h
Procedure, shortened: (§1)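 Compound (0.1 mg/mL) was incubated with 0.1 mg/mL α-chymotrypsin or pronase in 100 mM ammonium bicarbonate, pH 7.8, at 37 °C for 24 h. Mixtures were concentrated by speed vacuum to remove water and buffer salt. Residual compound was then analysed by HPLC-MS.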

[3] = biological target: T1, E3 ubiquitin-protein ligase Mdm2; assay: Binding affinity to human MDM2 (17-125 residues) by NMR spectroscopic analysis
Procedure, shortened: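 Uniformly 15N/13C-labelled human MDM2 residues 17–125 was analysed free and with ligand. Sensitivity-enhanced 1H–15N HSQC and 3D HNCA spectra were recorded for resonance assignment. Buffer was 50 mM sodium phosphate, 100 NaCl, 1 mM EDTA, 0.02% sodium azide and 2 mM DTT, pH 6.8, with 10% D2O.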
Target sequence in this assay (Q00987 whole entry, looked up): as the sequence (Q00987 whole entry) above

[4] = biological target: T1, E3 ubiquitin-protein ligase Mdm2; assay: Potency index, ratio of p53 binding affinity to compound binding affinity to human MDM2 (17-125 residues) by NMR spectroscopic analysis
Target sequence in this assay (Q00987 whole entry, looked up): as the sequence (Q00987 whole entry) above

[5] = biological target: Cellular tumor antigen p53 (Homo sapiens) (UniProt P04637); assay: Activation of p53 in human U2OS cells cotransfected with BP100-luc and CMV-lacZ gene assessed as luciferase gene expression at 30 uM incubated for 18 hrs by p53-dependent luciferase transcriptional activation assay; type: cell-based
Cellular tumor antigen p53 (Homo sapiens), sequence (P04637 whole entry, looked up): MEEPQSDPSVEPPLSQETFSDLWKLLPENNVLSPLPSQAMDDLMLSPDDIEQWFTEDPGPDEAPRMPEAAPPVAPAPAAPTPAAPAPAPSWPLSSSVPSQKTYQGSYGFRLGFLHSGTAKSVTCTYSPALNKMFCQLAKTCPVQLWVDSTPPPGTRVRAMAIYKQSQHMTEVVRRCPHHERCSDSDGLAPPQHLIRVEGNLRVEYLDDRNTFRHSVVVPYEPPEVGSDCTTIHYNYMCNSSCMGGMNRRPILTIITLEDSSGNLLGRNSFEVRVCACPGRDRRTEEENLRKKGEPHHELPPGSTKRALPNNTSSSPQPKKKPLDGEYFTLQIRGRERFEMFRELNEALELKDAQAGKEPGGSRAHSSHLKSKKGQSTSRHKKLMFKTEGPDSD
Procedure, shortened: (§2)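 U2OS cells stably carrying the p53-responsive BP100-luc reporter and a CMV-lacZ control were seeded at 100,000 per well 24 h before dosing at 30 μM. Lysates were assayed for luciferase and β-gal activity. […] Each value is the average of at least three measurements, with standard deviation.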

[6] = biological target: Cellular tumor antigen p53 (Homo sapiens) (UniProt P04637); assay: Activation of p53 in human U2OS cells cotransfected with BP100-luc and CMV-lacZ gene assessed as lacZ gene expression at 30 uM incubated for 18 hrs by p53-dependent luciferase transcriptional activation assay; type: cell-based; procedure, shortened: as §2
Protein Mdm4 = biological target: T2, Protein Mdm4 (Homo sapiens, UniProt O15151); assay: Binding affinity to MDMX (unknown origin) by using (FITC)-labeled p53 peptide based fluorescence polarization competitive assay
T2 sequence (O15151 whole entry): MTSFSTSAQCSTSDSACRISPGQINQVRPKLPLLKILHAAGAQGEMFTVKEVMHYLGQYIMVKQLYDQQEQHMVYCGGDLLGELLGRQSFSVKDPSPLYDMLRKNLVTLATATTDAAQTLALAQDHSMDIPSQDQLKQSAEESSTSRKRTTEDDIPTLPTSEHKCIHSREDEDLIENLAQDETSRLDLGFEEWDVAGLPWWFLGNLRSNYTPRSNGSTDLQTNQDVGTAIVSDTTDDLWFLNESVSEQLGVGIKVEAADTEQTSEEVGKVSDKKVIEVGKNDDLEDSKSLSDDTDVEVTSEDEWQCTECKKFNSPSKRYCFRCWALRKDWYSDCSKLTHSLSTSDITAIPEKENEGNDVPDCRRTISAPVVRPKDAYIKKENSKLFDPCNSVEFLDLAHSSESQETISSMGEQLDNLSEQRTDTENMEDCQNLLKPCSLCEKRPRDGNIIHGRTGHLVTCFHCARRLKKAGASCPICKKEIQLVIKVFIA

[7] = Enzymatic stability assessed as pronase (unknown origin)-mediated compound hydrolysis at pH 7.8 at 0.1 mg/ml incubated for 24 hrs by HPLC-MS analysis; type: ADME; settings: buffer, pH 7.8, 24 h; procedure, shortened: as §1
HCT-116 [8] = assay: Antiproliferative activity against human HCT116 cells expressing wild-type p53 assessed as reduction in cell viability at 200 uM incubated for 48 hrs by MTT assay
HCT-116 [9] = assay: Antiproliferative activity against human HCT116 cells harboring p53 deletion mutant assessed as reduction in cell viability at 200 uM incubated for 48 hrs by MTT assay
[10] = biological target: T1, E3 ubiquitin-protein ligase Mdm2; assay: Potency index, ratio of p53 IC50 to test compound IC50 for binding affinity to human MDM2 expressed in Escherichia coli expression system by using (FITC)-labeled p53 peptide based fluorescence polarization competitive assay
Target sequence in this assay (Q00987 whole entry, looked up): as the sequence (Q00987 whole entry) above

[11] = biological target: T3, Tumour suppressor p53/oncoprotein Mdm2 (Homo sapiens) (UniProt P04637+Q00987); assay: Inhibition of MDM2/p53 interaction in human U2OS cells assessed as increase in MDM2 level at 30 uM incubated for 16 hrs by Western blot analysis; type: cell-based
T3 sequence (P04637 whole entry, looked up): as the sequence (P04637 whole entry, looked up) above
T3 sequence (Q00987 whole entry, looked up): as the sequence (Q00987 whole entry) above
Procedure, shortened: (§3)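 Exponentially growing U2OS cells were treated at 30 μM for 16 h, then lysed in RIPA with 1 mM PMSF and protease inhibitors. Lysates were resolved by SDS-PAGE and blotted. Blots were blocked in PBS with 5% milk and 0.1% Tween 20.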

[12] = biological target: T3, Tumour suppressor p53/oncoprotein Mdm2 (Homo sapiens); assay: Inhibition of MDM2/p53 interaction in human U2OS cells assessed as increase in p53 level at 30 uM incubated for 16 hrs by Western blot analysis; type: cell-based; procedure, shortened: as §3
[13] = biological target: T3, Tumour suppressor p53/oncoprotein Mdm2 (Homo sapiens); assay: Inhibition of MDM2/p53 interaction in human U2OS cells assessed as increase in p21 level at 30 uM incubated for 16 hrs by Western blot analysis; type: cell-based; procedure, shortened: as §3

Structure (SMILES) | IC50 [1] | Stability [2] | Kd [1] | IC50 ([1]; read-out: IC50) | Activity [3] | Ratio [4] | Activity [5] | Activity [6] | IC50 (Protein Mdm4) | Kd (Protein Mdm4) | Stability [7] | inhibition (HCT-116 [8]) | Activity (HCT-116 [9]) | Ratio IC50 [10] | inhibition [11] | inhibition [12] | inhibition [13]
CC(=O)N[C@@H](CC(C)C)CN(CC(=O)N[C@@H](Cc1ccccc1)CN(CC(=O)N[C@@H](CCC(=O)O)CN(CC(=O)N[C@@H](C)CN(CC(=O)N[C@@H](CCCCN)CN(CC(=O)N[C@@H](CC(C)C)CN(CC(=O)N[C@@H](C)CN(CC(N)=O)S(C)(=O)=O)S(=O)(=O)CC(C)C)S(C)(=O)=O)S(C)(=O)=O)S(C)(=O)=O)S(C)(=O)=O)S(=O)(=O)c1ccc(Cl)cc1 | Not Active |  |  |  |  |  |  |  |  |  |  |  |  |  |  |  | 
CC(=O)N[C@@H](CC(C)C)CN(CC(=O)N[C@@H](Cc1ccccc1)CN(CC(=O)N[C@@H](CCC(=O)O)CN(CC(=O)N[C@@H](Cc1c[nH]c2ccccc12)CN(CC(=O)N[C@@H](CCCCN)CN(CC(=O)N[C@@H](CC1CCC1)CN(CC(=O)N[C@@H](C)CN(CC(N)=O)S(C)(=O)=O)S(=O)(=O)CC(C)C)S(C)(=O)=O)S(C)(=O)=O)S(C)(=O)=O)S(C)(=O)=O)S(=O)(=O)c1ccc(Cl)cc1 |  | Stable | 26 nM | 891 nM | Active | 10 | Active | inactive | 3.6 µM | 221 nM | Stable | Active | Active |  |  |  | 
CC(=O)N[C@@H](CC(C)C)CN(CC(=O)N[C@@H](Cc1ccccc1)CN(CC(=O)N[C@@H](CCC(=O)O)CN(CC(=O)N[C@@H](Cc1c[nH]c2ccccc12)CN(CC(=O)N[C@@H](CCCCN)CN(CC(=O)N[C@@H](CC(C)C)CN(CC(=O)N[C@@H](C)CN(CC(N)=O)S(C)(=O)=O)S(=O)(=O)CC(C)C)S(C)(=O)=O)S(C)(=O)=O)S(C)(=O)=O)S(C)(=O)=O)S(=O)(=O)c1ccc(Cl)cc1 |  | Stable | 57 nM | 2800 nM |  |  | Active | inactive | 6 µM | 370 nM | Stable |  |  | 1.5 |  |  | 
CC(=O)N[C@@H](CC(C)C)CN(CC(=O)N[C@@H](Cc1ccccc1)CN(CC(=O)N[C@@H](CCC(=O)O)CN1CC(=O)N[C@@H](Cc2c[nH]c3ccccc23)CN(S(C)(=O)=O)CC(=O)N[C@@H](CCCCN)CN(CC(=O)N[C@@H](CC(C)C)CN(CC(=O)N[C@@H](C)CN(CC(N)=O)S(C)(=O)=O)S(=O)(=O)CC(C)C)S(=O)(=O)CC/C=C/CCCCS1(=O)=O)S(C)(=O)=O)S(=O)(=O)c1ccc(Cl)cc1 |  | Stable |  | 3600 nM |  |  | 25% |  | 6.6 µM |  | Stable |  |  |  | Active | Active | Active
CC(=O)N[C@@H](CC(C)C)CN(CC(=O)N[C@@H](Cc1ccccc1)CN(CC(=O)N[C@@H](CCC(=O)O)CN1CC(=O)N[C@@H](Cc2c[nH]c3ccccc23)CN(S(C)(=O)=O)CC(=O)N[C@@H](CCCCN)CN(CC(=O)N[C@@H](CC(C)C)CN(CC(=O)N[C@@H](C)CN(CC(N)=O)S(C)(=O)=O)S(=O)(=O)CC(C)C)S(=O)(=O)CCCC/C=C/CCCCS1(=O)=O)S(C)(=O)=O)S(=O)(=O)c1ccc(Cl)cc1 |  | Stable |  | 1900 nM |  |  | 70% |  | 3.9 µM |  | Stable | Active | Active |  | Active | Active | Active
CC(=O)N[C@@H](CC(C)C)CN(CC(=O)N[C@@H](Cc1ccccc1)CN(CC(=O)N[C@@H](CCC(=O)O)CN(CC(=O)N[C@@H](Cc1c[nH]c2ccccc12)CN(CC(=O)N[C@@H](CCCCN)CN(CC(=O)N[C@@H](CC1CCCCC1)CN(CC(=O)N[C@@H](C)CN(CC(N)=O)S(C)(=O)=O)S(=O)(=O)CC(C)C)S(C)(=O)=O)S(C)(=O)=O)S(C)(=O)=O)S(C)(=O)=O)S(=O)(=O)c1ccc(Cl)cc1 |  | Stable |  |  |  |  |  |  |  |  | Stable |  |  |  |  |  | 
